Measurements from ChEMBL document CHEMBL1123146, “Design, synthesis, and evaluation of omega-iodovinyl- and omega-iodoalkyl-substituted methyl-branched long-chain fatty acids” (J Med Chem, 1985).

Assays:
Rattus norvegicus [1] = assay: Distribution of radioactivity was measured in thyroid tissue of unfasted Fischer 344 rats administered intravenously after 30 minutes (radiolabeled with [125I]-; type: ADME, organism-based, Thyroid gland; details: in vivo, iv, 0.5 h
Outline: (§1)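 Female Fischer 344 rats, 10–12 weeks old (170–200 g), with food and water ad libitum, five per time point. The radioiodinated fatty acid was dissolved in ethanol, added to 6% BSA at ~40 °C (final 10% ethanol), filtered, and injected into a lateral tail vein (0.5 mL) under ether anesthesia. Blood was taken by cardiac puncture; organs were rinsed, blotted, weighed and gamma-counted against injectate standards. Output is % injected dose/g.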

Rattus norvegicus [2] = assay: Distribution of radioactivity was measured in liver tissue of unfasted Fischer 344 rats administered intravenously after 2 minutes (radiolabeled with [125I]-; type: ADME, organism-based; details: in vivo, iv; outline: as §1
Rattus norvegicus [3] = assay: Distribution of radioactivity was measured in liver tissue of unfasted Fischer 344 rats administered intravenously after 60 minutes (radiolabeled with [125I]-; type: ADME, organism-based; details: in vivo, iv, 1 h; outline: as §1
Rattus norvegicus [4] = species on record: Rattus norvegicus; assay: Specific activity was determined with radioiodinated iodine-125; type: functional
Rattus norvegicus [5] = assay: Distribution of radioactivity was measured in kidney tissue of unfasted Fischer 344 rats administered intravenously after 30 minutes (radiolabeled with [125I]-; type: ADME, organism-based; details: in vivo, iv, 0.5 h; outline: as §1
Rattus norvegicus [6] = species on record: Rattus norvegicus; assay: Specific activity was determined with radioiodinated iodine-123; type: functional
Rattus norvegicus [7] = assay: Distribution of radioactivity was measured in thyroid tissue of unfasted Fischer 344 rats administered intravenously after 15 minutes (radiolabeled with [125I]-; type: ADME, organism-based, Thyroid gland; details: in vivo, iv, 0.25 h; outline: as §1
Rattus norvegicus [8] = assay: Mean heart/blood tissue of unfasted Fischer 344 rats administered intravenous after 15 minutes (radiolabeled with [125I]-; type: ADME, organism-based; details: in vivo, 0.25 h
Outline: (§2)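 Female Fischer 344 rats (10-12 weeks, 170-200 g), fed ad libitum before and during the experiment, five per time point. The radioiodinated fatty acid was dissolved in 0.5 mL absolute ethanol, added dropwise to stirred 6% BSA at ~40 °C (final ethanol 10%), filtered at 0.22 µm, and injected in 0.5 mL into a lateral tail vein under ether anesthesia.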

Rattus norvegicus [9] = assay: Mean heart/blood tissue of unfasted Fischer 344 rats administered intravenous after 2 minutes (radiolabeled with [125I]-; type: ADME, organism-based; details: in vivo; outline: as §2
Rattus norvegicus [10] = assay: Distribution of radioactivity was measured in thyroid tissue of unfasted Fischer 344 rats administered intravenously after 5 minutes (radiolabeled with [125I]-; type: ADME, organism-based, Thyroid gland; details: in vivo, iv; outline: as §1
Rattus norvegicus [11] = assay: Distribution of radioactivity was measured in heart tissue of unfasted Fischer 344 rats administered intravenously after 30 minutes (radiolabeled with [125I]-; type: ADME, organism-based; details: in vivo, iv, 0.5 h; outline: as §1
Rattus norvegicus [12] = assay: Distribution of radioactivity was measured in heart tissue of unfasted Fischer 344 rats administered intravenously after 5 minutes (radiolabeled with [125I]-; type: ADME, organism-based; details: in vivo, iv; outline: as §1
Rattus norvegicus [13] = assay: Distribution of radioactivity was measured in lung tissue of unfasted Fischer 344 rats administered intravenously after 2 minutes (radiolabeled with [125I]-; type: ADME, organism-based; details: in vivo, iv; outline: as §1
Rattus norvegicus [14] = assay: Distribution of radioactivity was measured in thyroid tissue of unfasted Fischer 344 rats administered intravenously after 2 minutes (radiolabeled with [125I]-; type: ADME, organism-based, Thyroid gland; details: in vivo, iv; outline: as §1
Rattus norvegicus [15] = assay: Distribution of radioactivity was measured in blood tissue of unfasted Fischer 344 rats administered intravenously after 2 minutes (radiolabeled with [125I]-; type: ADME, organism-based; details: in vivo, iv; outline: as §1
Rattus norvegicus [16] = assay: Distribution of radioactivity was measured in lung tissue of unfasted Fischer 344 rats administered intravenously after 30 minutes (radiolabeled with [125I]-; type: ADME, organism-based; details: in vivo, iv, 0.5 h; outline: as §1
Rattus norvegicus [17] = assay: Mean heart/blood tissue of unfasted Fischer 344 rats administered intravenous after 5 minutes (radiolabeled with [125I]-; type: ADME, organism-based; details: in vivo; outline: as §2
Rattus norvegicus [18] = assay: Distribution of radioactivity was measured in liver tissue of unfasted Fischer 344 rats administered intravenously after 5 minutes (radiolabeled with [125I]-; type: ADME, organism-based; details: in vivo, iv; outline: as §1
Rattus norvegicus [19] = assay: Distribution of radioactivity was measured in blood tissue of unfasted Fischer 344 rats administered intravenously after 5 minutes (radiolabeled with [125I]-; type: ADME, organism-based; details: in vivo, iv; outline: as §1
Rattus norvegicus [20] = assay: Distribution of radioactivity was measured in kidney tissue of unfasted Fischer 344 rats administered intravenously after 60 minutes (radiolabeled with [125I]-; type: ADME, organism-based; details: in vivo, iv, 1 h; outline: as §1
Rattus norvegicus [21] = assay: Distribution of radioactivity was measured in liver tissue of unfasted Fischer 344 rats administered intravenously after 15 minutes (radiolabeled with [125I]-; type: ADME, organism-based; details: in vivo, iv, 0.25 h; outline: as §1
Rattus norvegicus [22] = assay: Distribution of radioactivity was measured in kidney tissue of unfasted Fischer 344 rats administered intravenously after 5 minutes (radiolabeled with [125I]-; type: ADME, organism-based; details: in vivo, iv; outline: as §1
Rattus norvegicus [23] = assay: Distribution of radioactivity was measured in heart tissue of unfasted Fischer 344 rats administered intravenously after 60 minutes (radiolabeled with [125I]-; type: ADME, organism-based; details: in vivo, iv, 1 h; outline: as §1
Rattus norvegicus [24] = assay: Distribution of radioactivity was measured in lung tissue of unfasted Fischer 344 rats administered intravenously after 5 minutes (radiolabeled with [125I]-; type: ADME, organism-based; details: in vivo, iv; outline: as §1
Rattus norvegicus [25] = assay: Distribution of radioactivity was measured in thyroid tissue of unfasted Fischer 344 rats administered intravenously after 60 minutes (radiolabeled with [125I]-; type: ADME, organism-based, Thyroid gland; details: in vivo, iv, 1 h; outline: as §2
Rattus norvegicus [26] = assay: Distribution of radioactivity was measured in liver tissue of unfasted Fischer 344 rats administered intravenously after 30 minutes (radiolabeled with [125I]-; type: ADME, organism-based; details: in vivo, iv, 0.5 h; outline: as §1
Rattus norvegicus [27] = assay: Mean heart/blood tissue of unfasted Fischer 344 rats administered intravenous after 60 minutes (radiolabeled with [125I]-; type: ADME, organism-based; details: other tissue, 1 h; outline: as §2
Rattus norvegicus [28] = assay: Distribution of radioactivity was measured in lung tissue of unfasted Fischer 344 rats administered intravenously after 15 minutes (radiolabeled with [125I]-; type: ADME, organism-based; details: in vivo, iv, 0.25 h; outline: as §1
Rattus norvegicus [29] = assay: Mean heart/blood tissue of unfasted Fischer 344 rats administered intravenous after 30 minutes (radiolabeled with [125I]-; type: ADME, organism-based; details: in vivo, 0.5 h; outline: as §2
Rattus norvegicus [30] = assay: Distribution of radioactivity was measured in blood tissue of unfasted Fischer 344 rats administered intravenously after 30 minutes (radiolabeled with [125I]-; type: ADME, organism-based; details: in vivo, iv, 0.5 h; outline: as §1
Rattus norvegicus [31] = assay: Distribution of radioactivity was measured in lung tissue of unfasted Fischer 344 rats administered intravenously after 60 minutes (radiolabeled with [125I]-; type: ADME, organism-based; details: in vivo, iv, 1 h; outline: as §1
Rattus norvegicus [32] = assay: Distribution of radioactivity was measured in blood tissue of unfasted Fischer 344 rats administered intravenously after 60 minutes (radiolabeled with [125I]-; type: ADME, organism-based; details: in vivo, iv, 1 h; outline: as §1
Rattus norvegicus [33] = assay: Distribution of radioactivity was measured in kidney tissue of unfasted Fischer 344 rats administered intravenously after 15 minutes (radiolabeled with [125I]-; type: ADME, organism-based; details: in vivo, iv, 0.25 h; outline: as §1
Rattus norvegicus [34] = assay: Distribution of radioactivity was measured in heart tissue of unfasted Fischer 344 rats administered intravenously after 15 minutes (radiolabeled with [125I]-; type: ADME, organism-based; details: in vivo, iv, 0.25 h; outline: as §1
Rattus norvegicus [35] = assay: Distribution of radioactivity was measured in blood tissue of unfasted Fischer 344 rats administered intravenously after 15 minutes (radiolabeled with [125I]-; type: ADME, organism-based; details: in vivo, iv, 0.25 h; outline: as §1
Rattus norvegicus [36] = assay: Distribution of radioactivity was measured in heart tissue of unfasted Fischer 344 rats administered intravenously after 2 minutes (radiolabeled with [125I]-; type: ADME, organism-based; details: in vivo, iv; outline: as §1
Rattus norvegicus [37] = assay: Distribution of radioactivity was measured in kidney tissue of unfasted Fischer 344 rats administered intravenously after 2 minutes (radiolabeled with [125I]-; type: ADME, organism-based; details: in vivo, iv; outline: as §1

SMILES: O=C(O)CCCCCCCCCCCCCCCC/C=C/I
- Distribution (Rattus norvegicus [1]): 21.9%
- Distribution (Rattus norvegicus [2]): 6.91%
- Distribution (Rattus norvegicus [3]): 3.79%
- Specific activity (Rattus norvegicus [4]): 1.77 Ci mM-1
- Distribution (Rattus norvegicus [5]): 0.76%
- Specific activity (Rattus norvegicus [6]): 2.21 Ci mM-1
- Distribution (Rattus norvegicus [7]): 15.7%
- Distribution (Rattus norvegicus [8]): 8.6%
- Distribution (Rattus norvegicus [9]): 9.9%
- Distribution (Rattus norvegicus [10]): 8.73%
- Distribution (Rattus norvegicus [11]): 3.79%
- Distribution (Rattus norvegicus [12]): 3.72%
- Distribution (Rattus norvegicus [13]): 1.16%
- Distribution (Rattus norvegicus [14]): 7.91%
- Distribution (Rattus norvegicus [15]): 0.45%
- Distribution (Rattus norvegicus [16]): 1%
- Distribution (Rattus norvegicus [17]): 12.4%
- Distribution (Rattus norvegicus [18]): 6.45%
- Distribution (Rattus norvegicus [19]): 0.3%
- Distribution (Rattus norvegicus [20]): 0.67%
- Distribution (Rattus norvegicus [21]): 5.88%
- Distribution (Rattus norvegicus [22]): 0.82%
- Distribution (Rattus norvegicus [23]): 3.4%
- Distribution (Rattus norvegicus [24]): 0.97%
- Distribution (Rattus norvegicus [25]): 43.5%
- Distribution (Rattus norvegicus [26]): 5.72%
- Distribution (Rattus norvegicus [27]): 10.9%
- Distribution (Rattus norvegicus [28]): 0.92%
- Distribution (Rattus norvegicus [29]): 7.4%
- Distribution (Rattus norvegicus [30]): 0.51%
- Distribution (Rattus norvegicus [31]): 0.86%
- Distribution (Rattus norvegicus [32]): 0.31%
- Distribution (Rattus norvegicus [33]): 0.73%
- Distribution (Rattus norvegicus [34]): 3%
- Distribution (Rattus norvegicus [35]): 0.35%
- Distribution (Rattus norvegicus [36]): 4.44%
- Distribution (Rattus norvegicus [37]): 0.85%

SMILES: CC(CCCCCCCCCCCCCC/C=C/I)CC(=O)O (centres undefined)
- Distribution (Rattus norvegicus [1]): 29.4%
- Distribution (Rattus norvegicus [2]): 8.32%
- Distribution (Rattus norvegicus [3]): 4.73%
- Specific activity (Rattus norvegicus [4]): 7.08 Ci mM-1
- Distribution (Rattus norvegicus [5]): 0.71%
- Specific activity (Rattus norvegicus [6]): 4.98 Ci mM-1
- Distribution (Rattus norvegicus [7]): 16.9%
- Distribution (Rattus norvegicus [8]): 7.4%
- Distribution (Rattus norvegicus [9]): 3.7%
- Distribution (Rattus norvegicus [10]): 9.49%
- Distribution (Rattus norvegicus [11]): 4.12%
- Distribution (Rattus norvegicus [12]): 3.74%
- Distribution (Rattus norvegicus [13]): 1.42%
- Distribution (Rattus norvegicus [14]): 7.21%
- Distribution (Rattus norvegicus [15]): 1.05%
- Distribution (Rattus norvegicus [16]): 0.89%
- Distribution (Rattus norvegicus [17]): 5.6%
- Distribution (Rattus norvegicus [18]): 7.81%
- Distribution (Rattus norvegicus [19]): 0.67%
- Distribution (Rattus norvegicus [20]): 0.67%
- Distribution (Rattus norvegicus [21]): 8.44%
- Distribution (Rattus norvegicus [22]): 0.92%
- Distribution (Rattus norvegicus [23]): 3.08%
- Distribution (Rattus norvegicus [24]): 1.18%
- Distribution (Rattus norvegicus [25]): 65.4%
- Distribution (Rattus norvegicus [26]): 5.97%
- Distribution (Rattus norvegicus [27]): 8.3%
- Distribution (Rattus norvegicus [28]): 0.83%
- Distribution (Rattus norvegicus [29]): 6.9%
- Distribution (Rattus norvegicus [30]): 0.59%
- Distribution (Rattus norvegicus [31]): 0.73%
- Distribution (Rattus norvegicus [32]): 0.37%
- Distribution (Rattus norvegicus [33]): 0.66%
- Distribution (Rattus norvegicus [34]): 3.47%
- Distribution (Rattus norvegicus [35]): 0.41%
- Distribution (Rattus norvegicus [36]): 3.93%
- Distribution (Rattus norvegicus [37]): 0.95%
